Source: ChEMBL document CHEMBL4359877, “Identification of benzothiazinones containing an oxime functional moiety as new anti-tuberculosis agents” (Eur J Med Chem, 2019)

Assays:
[1] = Mutagenicity in Salmonella typhimurium TA100 in presence of S9 fraction by mini-Ames test; assay type: toxicity, subcellular; conditions: salmonella enterica subsp. enterica serovar typhimurium
[2] = tested on: Mycobacterium tuberculosis; assay: Antimycobacterial activity against Mycobacterium tuberculosis H37Rv assessed as reduction in bacterial cell growth at 32 ug/ml by Low-oxygen recovery assay; assay type: functional
[3] = Cmax in Sprague-Dawley rat at 25 mg/kg, po measured upto 24 hrs by HPLC analysis; assay type: ADME, organism-based; design: dose 25 mg/kg, route oral; conditions: in vivo
Outline: (§1)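 SD rats, 180–220 g; single intravenous dose 2.5 mg/kg or oral doses of 25, 50 or 200 mg/kg, n = 6, half of each sex. Serum sampling, acetonitrile deproteinisation and HPLC quantification followed the mouse procedure. Parameters derived from concentration–time data; F% obtained from the oral and IV exposures.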

[4] = tested on: Mycobacterium tuberculosis; assay: Antimycobacterial activity against Mycobacterium tuberculosis H37Rv ATCC 27294 assessed as reduction in bacterial cell growth incubated for 7 days by microplate alamar blue assay; assay type: functional; conditions: H37Rv ATCC 27294, 168 h
Outline: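 MABA: H37Rv or clinical MDR isolates (resistant to INH and RFP, Beijing Chest Hospital patients) grown to late log phase in 7H9 with glycerol, Tween 80 and ADC, washed, filtered and frozen. Two-fold compound dilutions with 2 × 10⁵ CFU per well, 37 °C; Alamar blue plus Tween 80 added on day 7, fluorescence (ex 530/em 590) read after 16–24 h. MIC = lowest concentration giving ≥90% fluorescence reduction versus mean of bacterium-only controls; RIF and INH as positive controls.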

[5] = Oral bioavailability in Sprague-Dawley rat at 50 mg/kg measured upto 24 hrs by HPLC analysis; assay type: ADME, organism-based; conditions: in vivo; outline: as §1
[6] = Mutagenicity in Salmonella typhimurium TA100 in absence of S9 fraction by mini-Ames test; assay type: toxicity; conditions: salmonella enterica subsp. enterica serovar typhimurium
[7] = AUC (0 to infinity) in Sprague-Dawley rat at 25 mg/kg, po by HPLC analysis; assay type: ADME, organism-based; design: dose 25 mg/kg, route oral, time infinity; conditions: in vivo; outline: as §1
CYP3A4 = CYP3A4 (Homo sapiens, UniProt P08684); assay: Inhibition of CYP3A4 (unknown origin); assay type: ADME
[8] = AUC (0 to infinity) in Sprague-Dawley rat at 200 mg/kg, po by HPLC analysis; assay type: ADME, organism-based; design: dose 200 mg/kg, route oral, time infinity; conditions: in vivo; outline: as §1
[9] = Half life in Sprague-Dawley rat at 50 mg/kg, po measured upto 24 hrs by HPLC analysis; assay type: ADME, organism-based; conditions: in vivo; outline: as §1
[10] = Oral bioavailability in Sprague-Dawley rat at 200 mg/kg measured upto 24 hrs by HPLC analysis; assay type: ADME, organism-based; conditions: in vivo; outline: as §1
CYP2C9 = CYP2C9 (Homo sapiens, UniProt P11712); assay: Inhibition of CYP2C9 (unknown origin); assay type: ADME
[11] = tested on: Mycobacterium tuberculosis; assay: Antituberculosis activity against Mycobacterium tuberculosis H37Rv infected in BALB/C mouse assessed as colony forming unit in lungs at 25 mg/kg, po administered once daily via gavage for 5 days per week for 3 weeks starting from 10 days post-infection (reference value: 6.44 +/- 0.34); assay type: functional
[12] = Cytotoxicity against African green monkey Vero cells assessed as reduction in cell viability; assay type: cell-based; conditions: chlorocebus sabaeus
[13] = Cmax in Sprague-Dawley rat at 2.5 mg/kg, iv measured upto 24 hrs by HPLC analysis; assay type: ADME, organism-based; design: dose 2.5 mg/kg, route intravenous; conditions: in vivo; outline: as §1
[14] = AUC (0 to infinity) in Sprague-Dawley rat at 50 mg/kg, po by HPLC analysis; assay type: ADME, organism-based; design: dose 50 mg/kg, time infinity, route oral; conditions: in vivo; outline: as §1
[15] = Tmax in Sprague-Dawley rat at 200 mg/kg, po measured upto 24 hrs by HPLC analysis; assay type: ADME, organism-based; conditions: in vivo; outline: as §1
[16] = Tmax in Sprague-Dawley rat at 50 mg/kg, po measured upto 24 hrs by HPLC analysis; assay type: ADME, organism-based; conditions: in vivo; outline: as §1
[17] = Cmax in ICR mouse at 25 mg/kg, po measured upto 24 hrs by HPLC analysis; assay type: ADME, organism-based; design: dose 25 mg/kg, route oral; conditions: in vivo
Outline: (§2)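 Female SPF ICR mice, 18–22 g, fasted overnight, 3 per group; single oral dose 25 mg/kg as suspension in 0.5% CMC. Jugular vein blood drawn at 0.25, 0.5, 1, 2, 4, 6, 8 and 24 h; serum deproteinised with acetonitrile, dried, redissolved and quantified by HPLC. AUC, t1/2, Cmax and Tmax taken directly from concentration–time data.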

[18] = Oral bioavailability in Sprague-Dawley rat at 25 mg/kg measured upto 24 hrs by HPLC analysis; assay type: ADME, organism-based; conditions: in vivo; outline: as §1
[19] = Acute toxicity in Sprague-Dawley rat assessed as death at 2 g/kg, po measured continuously for first 4 hrs followed by every 1 hr for next 24 hrs and subsequent 8 hrs interval for 7 days; assay type: organism-based; conditions: in vivo, 2000 mg/kg
Outline: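 SD rats, 180–220 g, randomised, ten per group, food withheld overnight. Single oral dose of 2 g/kg suspended in 5% CMC; controls given vehicle only. Watched continuously for 4 h, hourly for the next 24 h, then every 8 h through day 7 for deaths or changes. Read-out is survivors/total at 7 days.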

[20] = Half life in Sprague-Dawley rat at 25 mg/kg, po measured upto 24 hrs by HPLC analysis; assay type: ADME, organism-based; conditions: in vivo; outline: as §1
Cytochrome P450 2C19 = Cytochrome P450 2C19 (Homo sapiens, UniProt P33261); assay: Inhibition of CYP2C19 (unknown origin); assay type: ADME
[21] = Half life in Sprague-Dawley rat at 200 mg/kg, po measured upto 24 hrs by HPLC analysis; assay type: ADME, organism-based; conditions: in vivo; outline: as §1
CYP2D6 = CYP2D6 (Homo sapiens, UniProt P10635); assay: Inhibition of CYP2D6 (unknown origin); assay type: ADME
[22] = Half life in Sprague-Dawley rat at 2.5 mg/kg, iv measured upto 24 hrs by HPLC analysis; assay type: ADME, organism-based; conditions: in vivo; outline: as §1
[23] = AUC (0 to infinity) in ICR mouse at 25 mg/kg, po measured upto 24 hrs by HPLC analysis; assay type: ADME, organism-based; design: dose 25 mg/kg, time infinity, route oral; conditions: in vivo; outline: as §2
[24] = Half life in ICR mouse at 25 mg/kg, po measured upto 24 hrs by HPLC analysis; assay type: ADME, organism-based; conditions: in vivo; outline: as §2
[25] = MRT in ICR mouse at 25 mg/kg, po measured upto 24 hrs by HPLC analysis; assay type: ADME, organism-based; conditions: in vivo; outline: as §2
[26] = Mutagenicity in Salmonella typhimurium TA102 in absence of S9 fraction by mini-Ames test; assay type: toxicity; conditions: salmonella enterica subsp. enterica serovar typhimurium
CYP1A2 = target: T1, CYP1A2 (Homo sapiens, UniProt P05177); assay: Inhibition of CYP1A2 (unknown origin); assay type: ADME
T1 sequence (P05177 whole entry): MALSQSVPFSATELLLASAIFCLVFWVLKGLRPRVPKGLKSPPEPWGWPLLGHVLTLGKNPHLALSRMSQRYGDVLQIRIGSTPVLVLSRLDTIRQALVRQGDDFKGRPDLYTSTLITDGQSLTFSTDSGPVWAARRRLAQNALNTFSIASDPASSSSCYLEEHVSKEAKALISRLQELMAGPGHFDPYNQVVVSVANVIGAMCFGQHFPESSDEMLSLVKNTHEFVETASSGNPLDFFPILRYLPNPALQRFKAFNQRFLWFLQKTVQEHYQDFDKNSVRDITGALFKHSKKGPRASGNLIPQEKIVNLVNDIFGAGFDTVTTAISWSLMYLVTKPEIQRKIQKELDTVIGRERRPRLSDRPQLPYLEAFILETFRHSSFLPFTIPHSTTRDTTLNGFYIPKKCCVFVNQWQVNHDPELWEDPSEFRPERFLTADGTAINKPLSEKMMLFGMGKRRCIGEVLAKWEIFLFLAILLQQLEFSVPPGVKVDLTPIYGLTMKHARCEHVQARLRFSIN

[27] = Mutagenicity in Salmonella typhimurium TA102 in presence of S9 fraction by mini-Ames test; assay type: toxicity, subcellular; conditions: salmonella enterica subsp. enterica serovar typhimurium
[28] = AUC (0 to infinity) in Sprague-Dawley rat at 2.5 mg/kg, iv by HPLC analysis; assay type: ADME, organism-based; design: dose 2.5 mg/kg, route intravenous, time infinity; conditions: in vivo; outline: as §1
[29] = tested on: Mycobacterium tuberculosis; assay: Antituberculosis activity against Mycobacterium tuberculosis H37Rv infected in BALB/C mouse assessed as reduction in log10CFU in lungs at 25 mg/kg, po administered once daily for 5 days per week for a total of 3 weeks started on day 10 post-infection; assay type: functional
[30] = Cmax in Sprague-Dawley rat at 50 mg/kg, po measured upto 24 hrs by HPLC analysis; assay type: ADME, organism-based; design: dose 50 mg/kg, route oral; conditions: in vivo; outline: as §1
[31] = Tmax in ICR mouse at 25 mg/kg, po measured upto 24 hrs by HPLC analysis; assay type: ADME, organism-based; conditions: in vivo; outline: as §2
[32] = Tmax in Sprague-Dawley rat at 25 mg/kg, po measured upto 24 hrs by HPLC analysis; assay type: ADME, organism-based; conditions: in vivo; outline: as §1
[33] = Cmax in Sprague-Dawley rat at 200 mg/kg, po measured upto 24 hrs by HPLC analysis; assay type: ADME, organism-based; design: dose 200 mg/kg, route oral; conditions: in vivo; outline: as §1
[34] = tested on: Mycobacterium tuberculosis; assay: Antimycobacterial activity against Mycobacterium tuberculosis H37Rv assessed as reduction in bacterial cell growth by Low-oxygen recovery assay; assay type: functional

Cytochrome P450 2C19, sequence (P33261 whole entry): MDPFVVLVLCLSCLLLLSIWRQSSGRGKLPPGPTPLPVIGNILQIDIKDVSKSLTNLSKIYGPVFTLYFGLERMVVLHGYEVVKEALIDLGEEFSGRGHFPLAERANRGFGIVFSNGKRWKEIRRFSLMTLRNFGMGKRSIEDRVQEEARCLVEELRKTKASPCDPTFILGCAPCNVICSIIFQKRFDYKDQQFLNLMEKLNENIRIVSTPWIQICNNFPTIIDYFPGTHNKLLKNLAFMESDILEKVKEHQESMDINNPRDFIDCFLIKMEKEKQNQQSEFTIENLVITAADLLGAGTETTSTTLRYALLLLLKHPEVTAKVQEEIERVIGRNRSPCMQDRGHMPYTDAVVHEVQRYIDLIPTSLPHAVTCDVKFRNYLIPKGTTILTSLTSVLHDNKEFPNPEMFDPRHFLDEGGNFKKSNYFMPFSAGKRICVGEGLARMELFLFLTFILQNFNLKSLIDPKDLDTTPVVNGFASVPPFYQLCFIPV
CYP3A4, sequence (P08684 whole entry): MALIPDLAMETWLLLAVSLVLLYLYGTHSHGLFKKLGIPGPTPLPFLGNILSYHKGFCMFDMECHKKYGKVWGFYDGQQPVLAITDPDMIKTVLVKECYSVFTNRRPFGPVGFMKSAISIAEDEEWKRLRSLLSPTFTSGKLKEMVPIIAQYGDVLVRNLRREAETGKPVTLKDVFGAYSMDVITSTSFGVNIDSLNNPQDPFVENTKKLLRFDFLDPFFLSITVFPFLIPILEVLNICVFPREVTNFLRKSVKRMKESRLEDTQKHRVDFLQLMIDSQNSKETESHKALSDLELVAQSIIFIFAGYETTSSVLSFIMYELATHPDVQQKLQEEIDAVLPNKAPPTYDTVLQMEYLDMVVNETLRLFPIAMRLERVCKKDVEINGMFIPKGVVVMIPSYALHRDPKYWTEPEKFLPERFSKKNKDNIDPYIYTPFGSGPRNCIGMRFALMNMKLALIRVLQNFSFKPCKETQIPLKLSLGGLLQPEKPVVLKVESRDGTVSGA
CYP2C9, sequence (P11712 whole entry): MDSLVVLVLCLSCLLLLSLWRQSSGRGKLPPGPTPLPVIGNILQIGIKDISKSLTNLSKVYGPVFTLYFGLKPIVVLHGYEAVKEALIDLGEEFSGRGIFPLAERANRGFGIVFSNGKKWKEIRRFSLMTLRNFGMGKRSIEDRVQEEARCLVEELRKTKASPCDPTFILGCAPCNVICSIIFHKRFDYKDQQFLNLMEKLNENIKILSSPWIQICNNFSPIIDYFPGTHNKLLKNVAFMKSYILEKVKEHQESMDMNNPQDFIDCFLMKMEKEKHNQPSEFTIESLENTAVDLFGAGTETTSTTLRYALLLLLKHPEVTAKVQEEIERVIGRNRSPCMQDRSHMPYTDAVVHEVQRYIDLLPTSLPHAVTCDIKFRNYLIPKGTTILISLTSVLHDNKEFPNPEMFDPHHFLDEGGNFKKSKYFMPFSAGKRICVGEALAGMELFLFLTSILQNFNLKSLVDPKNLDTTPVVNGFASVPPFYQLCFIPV
CYP2D6, sequence (P10635 whole entry): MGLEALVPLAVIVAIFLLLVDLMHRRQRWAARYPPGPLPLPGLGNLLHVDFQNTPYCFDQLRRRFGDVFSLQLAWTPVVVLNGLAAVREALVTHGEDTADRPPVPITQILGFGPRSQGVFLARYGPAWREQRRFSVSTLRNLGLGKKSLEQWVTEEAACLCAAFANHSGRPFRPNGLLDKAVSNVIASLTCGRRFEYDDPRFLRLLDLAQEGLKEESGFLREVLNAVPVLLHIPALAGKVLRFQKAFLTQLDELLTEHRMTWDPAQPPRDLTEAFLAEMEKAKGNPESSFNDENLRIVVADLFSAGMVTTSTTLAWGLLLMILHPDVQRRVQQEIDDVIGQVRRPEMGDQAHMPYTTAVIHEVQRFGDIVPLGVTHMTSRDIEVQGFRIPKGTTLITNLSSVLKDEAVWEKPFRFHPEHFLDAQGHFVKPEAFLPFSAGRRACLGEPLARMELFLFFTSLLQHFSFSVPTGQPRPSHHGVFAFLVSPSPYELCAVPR

With CON=C1CCC(CN2CCN(c3nc(=O)c4cc(C(F)(F)F)cc([N+](=O)[O-])c4s3)CC2)CC1 (centres undefined) the Activity [1] was “Non-Toxic”, the inhibition at 32 µg/mL [2] was 86% and the Cmax [3] was 6230 ng/mL. For the same compound, the MIC90 [4] was < 0.016 µg/mL, the bioavailability [5] was 40.4% and the Activity [6] was “Non-Toxic”. For the same compound, the AUC(0-inf) [7] was 26800 ng·h/mL, the IC50 (CYP3A4) was > 10 µM and the AUC(0-inf) [8] was 128000 ng·h/mL. For the same compound, the half-life [9] was 4.13 h, the bioavailability [10] was 30.3% and the IC50 (CYP2C9) was > 10 µM. The Activity [11] was 2.4 log10CFU, the CC50 [12] was > 64 µg/mL and the Cmax [13] was 2590 ng/mL. It also gave an AUC(0-inf) [14] of 45900 ng·h/mL, a Tmax [15] of 2.83 h and a Tmax [16] of 1.67 h. For the same compound, the Cmax [17] was 8570 ng/mL, the bioavailability [18] was 46.1% and the Activity [19] was “Non-Toxic”. For the same compound, the half-life [20] was 3.2 h, the IC50 (Cytochrome P450 2C19) was 7.8 µM and the half-life [21] was 6.73 h. For the same compound, the IC50 (CYP2D6) was > 10 µM, the half-life [22] was 1.77 h and the AUC(0-inf) [23] was 27500 ng·h/mL. For the same compound, the half-life [24] was 1.65 h, the MRT [25] was 2.46 h and the Activity [26] was “Non-Toxic”. The IC50 (CYP1A2) was > 10 µM, the Activity [27] was “Non-Toxic” and the AUC(0-inf) [28] was 5720 ng·h/mL. The Activity [29] was 4.04 log10CFU, the Cmax [30] was 10100 ng/mL and the Tmax [31] was 0.25 h. For the same compound, the Tmax [32] was 1.25 h, the Cmax [33] was 18200 ng/mL and the MIC [34] was > 32 µg/mL.
